In data set [1] the test system is Staphylococcus aureus. The experiment in a line: Antibacterial activity against Staphylococcus aureus. Type of data set: functional.
In data set [2] the test system is Staphylococcus aureus. The experiment in a line: Antibacterial activity against methicillin-resistant Staphylococcus aureus BAA1762 infected in Swiss Webster systemic infection model assessed as survival rate at 100 mg/kg, sc administered 1 hr post infection on day 0, day 1 and 2 with 24 hrs dosing interval and measured for additional 4 days (reference value: 0%). Format: functional. Conditions: route subcutaneous. The procedure, abridged: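 Mice made neutropenic with ip cyclophosphamide (150 mg/kg day −4, 100 mg/kg day −1). MRSA grown in Mueller Hinton broth at 37 °C to mid-log, washed and diluted in BHI, then given ip at 2×10^7 cells. Compound in ethanol/PEG-400/saline (40/20/40) given sc once daily for 3 days. Vehicle-treated infected controls. Survival checked twice daily for 7 days.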

Data set [3] deals with Mus musculus. The experiment in a line: Volume of distribution at steady state in Swiss Webster mouse at 10 mg/kg, iv by LC/MS/MS analysis. Type of data set: ADME, organism-based. The conditions noted are these: in vivo. More on the design: dose 10 mg/kg, route intravenous. In a few lines: (§1)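 Healthy Swiss Webster mice received a single dose, either 10 mg/kg iv or 40 mg/kg sc. Blood was drawn at 5, 15 and 30 min and 1, 2, 4, 7 and 24 h (n = 3). Each mouse gave two consecutive samples, retro-orbital then cardiac puncture, into EDTA. Plasma was deproteinized with acetonitrile and analysed by LC-MS/MS. Parameters came from noncompartmental analysis. sc bioavailability was calculated after dose normalization.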

In data set [4] the test system is Mus musculus. The data set is described as follows: Apparent volume of distribution in Swiss Webster mouse at 10 mg/kg, iv by LC/MS/MS analysis. Format: ADME, organism-based. Also noted: dose 10 mg/kg, route intravenous. Conditions: in vivo. In a few lines:
as §1

Data set [5] can be described thus: Clearance at steady state in Swiss Webster mouse at 10 mg/kg, iv by LC/MS/MS analysis. More on the design: dose 10 mg/kg, route intravenous. Type of data set: ADME, organism-based. Conditions: in vivo. In a few lines: as §1
The nature of data set [6]: Mean residence time in Swiss Webster mouse at 10 mg/kg, iv by LC/MS/MS analysis. Type of data set: ADME, organism-based. The conditions noted are these: in vivo. Also noted: dose 10 mg/kg, route intravenous. In a few lines:
as §1

Data set [7] is described as follows: Half life in Swiss Webster mouse at 10 mg/kg, iv by LC/MS/MS analysis. Format: ADME, organism-based. More on the design: dose 10 mg/kg, route intravenous. Conditions: in vivo. The procedure, abridged: as §1
Data set [8] in a line: Cmax in Swiss Webster mouse at 10 mg/kg, iv by LC/MS/MS analysis. Format: ADME, organism-based. Also noted: dose 10 mg/kg, route intravenous. The conditions noted are these: in vivo. In a few lines:
as §1

Data set [9] in a line: Tmax in Swiss Webster mouse at 10 mg/kg, iv by LC/MS/MS analysis. Format: ADME, organism-based. More on the design: dose 10 mg/kg, route intravenous. Conditions: in vivo. The procedure, abridged: as §1
Data set [10] can be described thus: AUC (0 to infinity) in Swiss Webster mouse at 10 mg/kg, iv by LC/MS/MS analysis. Format: ADME, organism-based. More on the design: time infinity, dose 10 mg/kg, route intravenous. The conditions noted are these: plasma. The procedure, abridged: as §1
Data set [11] in a line: Ratio of AUC for Swiss Webster mouse at 10 mg/kg, iv to MIC for methicillin-resistant Staphylococcus aureus BAA1762. In a few lines: (§2)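 Healthy Swiss Webster mice were given a single dose, iv at 10 mg/kg or sc at 40 mg/kg. Blood was taken at 5, 15 and 30 min and 1, 2, 4, 7 and 24 h (n = 3), with EDTA as anticoagulant. Plasma was protein-precipitated with acetonitrile and analysed by LC-MS/MS. AUC0-∞ (h*μg/mL) came from noncompartmental analysis and was divided by MIC (μg/mL).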

Data set [12] in a line: Mean residence time in Swiss Webster mouse at 40 mg/kg, sc by LC/MS/MS analysis. More on the design: dose 40 mg/kg, route subcutaneous. Conditions: in vivo. Format: ADME, organism-based. In a few lines:
as §1

A short description of data set [13]: Half life in Swiss Webster mouse at 40 mg/kg, sc by LC/MS/MS analysis. More on the design: dose 40 mg/kg, route subcutaneous. The conditions noted are these: in vivo. Type of data set: ADME, organism-based. The procedure, abridged: as §1
A short description of data set [14]: Cmax in Swiss Webster mouse at 40 mg/kg, sc by LC/MS/MS analysis. Format: ADME, organism-based. Conditions: in vivo. More on the design: dose 40 mg/kg, route subcutaneous. The procedure, abridged:
as §1

Data set [15] is described as follows: AUC (0 to infinity) in Swiss Webster mouse at 40 mg/kg, sc by LC/MS/MS analysis. The conditions noted are these: plasma. Also noted: time infinity, dose 40 mg/kg, route subcutaneous. Type of data set: ADME, organism-based. In a few lines: as §1
The nature of data set [16]: Ratio of AUC for Swiss Webster mouse at 40 mg/kg, sc to MIC for methicillin-resistant Staphylococcus aureus BAA1762. Conditions: route subcutaneous. In a few lines:
as §2

Data set [17] can be described thus: Bioavailability in Swiss Webster mouse at 40 mg/kg, sc by LC/MS/MS analysis. Conditions: in vivo. Type of data set: ADME, organism-based. The procedure, abridged: as §1
The test system of data set [18] is Staphylococcus aureus. The data set is described as follows: Antibacterial activity against methicillin-resistant Staphylococcus aureus BAA1762 infected in Swiss Webster thigh infection model assessed as remaining bacterial burden at 40 mg/kg, sc administered 1 hr post challenge (reference value: 9 log10 CFU). The conditions noted are these: route subcutaneous.
For data set [19], the system named is Staphylococcus aureus. The data set is described as follows: Antibacterial activity against methicillin-resistant Staphylococcus aureus BAA1762 infected in Swiss Webster thigh infection model assessed as remaining bacterial burden at 100 mg/kg, sc administered 1 hr post challenge (reference value: 9 log10 CFU). The conditions noted are these: route subcutaneous.

In brackets after ≈: the same amount, converted by molar mass.

`CCCCCCc1ccc(Oc2ccccc2C#N)c(O)c1`: in the data set with Staphylococcus aureus [1], 0.5 µg/mL (≈ 1.69 µM) was the least that counted as inhibitory (MIC). In the data set on Staphylococcus aureus [2], the survival at 100 mg/kg amounted to 50%. In the data set with Mus musculus [3], this compound came in with a distribution volume (Vdss) of 475.6 mL. In the data set on Mus musculus [4], the Vz is 704.1 mL. In data set [5], this compound showed a clearance of 7.31 mL/min. The mean residence time (MRT) in data set [6] stood at 0.65 h; in data set [12], 6.47 h. For the same compound, the figures for the half-life in data set [7] and in [13] were 1.01 h and 6.17 h, respectively. Further, the Cmax in data set [8] amounted to 840 ng/mL; in data set [14], 280 ng/mL. The Tmax in [9] turned out to be 4.8 min. Moreover, the AUC(0-inf) in data set [10] was determined as 640 ng·h/mL; in data set [15], 1770 ng·h/mL. Also, the RatioAUC/MIC in [11] came to 1.28; in data set [16], 3.54. Moreover, in [17], the bioavailability amounted to 69%. Also, the “log10 CFU” value was 7 in the data set with Staphylococcus aureus [18] and 6 with Staphylococcus aureus [19].

The values are drawn from ChEMBL document CHEMBL3352599, “Radiosynthesis and biological evaluation of a novel enoyl-ACP reductase inhibitor for Staphylococcus aureus” (Eur J Med Chem, 2014).
